Laboratory results taken from ChEMBL document CHEMBL1143838, “Candida albicans and Candida dubliniensis respond differently to echinocandin antifungal agents in vitro” (2007).
≈ marks a conversion by molar mass, not a printed value. *1 amine or outer side, *2 acyl side, *3 side chain or, on linkers, in order; H or OH if unused. Where a SMILES comes first, the peptide text is derived from it. Bridges are numbered along the chain shown (N, C = ends). [ ]: non-standard residue; d: D form. The star is where a group is joined. hTyr(3S-OH,4S-OH,3'-OSO3H) = N[C@H](C(=O)O)[C@H](O)[C@@H](O)c1ccc(O)c(OS(=O)(=O)O)c1; Orn(4R-OH,5R-OH) = O=C([C@H](C[C@@H](O)[C@@H](O)N[*:3])N[*:1])[*:2]; Pro(3S-OH,4S-Me) = C[C@H]1CN[C@H](C(=O)O)[C@H]1O; X1 = CCCCCOc1ccc(-c2cc(-c3ccc(C(=O)*)cc3)no2)cc1; Gln(3R-OH) = NC(=O)C[C@@H](O)[C@H](N)C(=O)O; Hyp = O=C(O)[C@@H]1C[C@@H](O)CN1

Tests used:
Assay type in all cases: functional
[1] = test system: Candida albicans; test: Antifungal activity against Candida albicans SCS140136P after 24 hrs by EUCAST test
In short: (§1)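 EUCAST broth microdilution with aqueous doubling dilutions of drug. Inoculum grown overnight at 30°C in NGY, then added to MOPS-buffered RPMI 1640 with 2% glucose at an initial 10^5 yeasts/ml. Incubated 35°C for 24 h. MICs taken from triplicate spectrophotometric dose-response data as 50% and 80% growth-reduction endpoints.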

[2] = test system: Pichia kudriavzevii; test: Antifungal activity against Candida krusei ATCC 6258 after 24 hrs by EUCAST test; conditions: ATCC 6258, 24 h
In short: (§2)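 Yeasts were grown overnight at 30°C in NGY, then inoculated at 10^5 yeasts/ml initial concentration into MOPS-buffered RPMI 1640 with 2% glucose containing aqueous doubling dilutions of drug. Plates were held at 35°C for 24 h. MICs came from triplicate spectrophotometric dose-response data at 50% and 80% growth-reduction endpoints. Trailing meant a >100-fold gap between these endpoints; paradoxical meant regrowth ≥5% above the curve minimum.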

[3] = test system: Candida dubliniensis; test: Antifungal activity against Candida dubliniensis SCS17154969-2 after 24 hrs by EUCAST test; in short: as §2
[4] = test system: Candida dubliniensis; test: Antifungal activity against Candida dubliniensis ANSA 23a after 24 hrs by EUCAST test; in short: as §2
[5] = test system: Candida dubliniensis; test: Antifungal activity against Candida dubliniensis Leic952 after 24 hrs by CLSI M27-A test
In short: (§3)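 Broth microdilution with echinocandins as aqueous doubling dilutions. Yeasts were grown overnight at 30°C in NGY and seeded at 10^3 yeasts/ml initial concentration in MOPS-buffered RPMI 1640, then incubated at 35°C for 24 h. The MIC was read visually as the lowest concentration giving a marked decrease in visible growth; paradoxical or trailing growth was noted.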

[6] = test system: Candida albicans; test: Antifungal activity against Candida albicans T26 after 24 hrs by EUCAST test; in short: as §1
[7] = test system: Candida albicans; test: Antifungal activity against Candida albicans JIMS132203 after 24 hrs by EUCAST test; in short: as §1
[8] = test system: Candida dubliniensis; test: Antifungal activity against Candida dubliniensis 90/033 after 24 hrs by EUCAST test; in short: as §1
[9] = test system: Candida albicans; test: Antifungal activity against Candida albicans B06-341 after 24 hrs by EUCAST test; in short: as §1
[10] = test system: Candida dubliniensis; test: Antifungal activity against Candida dubliniensis Leic952 after 24 hrs by EUCAST test; in short: as §2
[11] = test system: Candida albicans; test: Antifungal activity against Candida albicans HK04M102095 after 24 hrs by CLSI M27-A test
In short: (§4)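 CLSI M27-A broth microdilution with aqueous doubling dilutions of drug. Inoculum grown overnight at 30°C in NGY medium, then added to MOPS-buffered RPMI 1640 at an initial 10^3 yeasts/ml. Incubated 35°C for 24 h. MIC read visually as the lowest concentration giving a marked decrease in visible growth; paradoxical or trailing growth noted.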

[12] = test system: Candida dubliniensis; test: Antifungal activity against Candida dubliniensis ST after 24 hrs by EUCAST test; in short: as §2
[13] = test system: Candida parapsilosis; test: Antifungal activity against Candida parapsilosis ATCC 22019 after 24 hrs by CLSI M27-A test; conditions: Lodderomyces parapsilosis, ATCC 22019, 24 h; in short: as §3
[14] = test system: Candida dubliniensis; test: Antifungal activity against Candida dubliniensis KR after 24 hrs by EUCAST test; in short: as §2
[15] = test system: Candida albicans; test: Antifungal activity against Candida albicans Y109 after 24 hrs by CLSI M27-A test; in short: as §4
[16] = test system: Candida albicans; test: Antifungal activity against Candida albicans NR2 after 24 hrs by EUCAST test; in short: as §1
[17] = test system: Candida albicans; test: Antifungal activity against Candida albicans T25 after 24 hrs by CLSI M27-A test; in short: as §4
[18] = test system: Candida albicans; test: Antifungal activity against Candida albicans SCS68858 after 24 hrs by CLSI M27-A test; in short: as §4
[19] = test system: Candida albicans; test: Antifungal activity against Candida albicans T25 after 24 hrs by EUCAST test; in short: as §1
[20] = test system: Candida dubliniensis; test: Antifungal activity against Candida dubliniensis 75/043 after 24 hrs by CLSI M27-A test; in short: as §4
[21] = test system: Candida albicans; test: Antifungal activity against Candida albicans AM2003/0083 after 24 hrs by CLSI M27-A test; in short: as §4
[22] = test system: Candida albicans; test: Antifungal activity against Candida albicans NR4 after 24 hrs by CLSI M27-A test; in short: as §4
[23] = test system: Candida albicans; test: Antifungal activity against Candida albicans HK04M102095 after 24 hrs by EUCAST test; in short: as §1
[24] = test system: Candida albicans; test: Antifungal activity against Candida albicans NR3 after 24 hrs by EUCAST test; in short: as §1
[25] = test system: Candida dubliniensis; test: Antifungal activity against Candida dubliniensis KR after 24 hrs by CLSI M27-A test; in short: as §3
[26] = test system: Candida dubliniensis; test: Antifungal activity against Candida dubliniensis ST after 24 hrs by CLSI M27-A test; in short: as §3
[27] = test system: Candida parapsilosis; test: Antifungal activity against Candida parapsilosis ATCC 22019 after 24 hrs by EUCAST test; conditions: Lodderomyces parapsilosis, ATCC 22019, 24 h; in short: as §2
[28] = test system: Candida dubliniensis; test: Antifungal activity against Candida dubliniensis 910Aa after 24 hrs by EUCAST test; in short: as §1
[29] = test system: Candida dubliniensis; test: Antifungal activity against Candida dubliniensis SCS59662 after 24 hrs by CLSI M27-A test; in short: as §3
[30] = test system: Candida dubliniensis; test: Antifungal activity against Candida dubliniensis SCS65875C after 24 hrs by EUCAST test; in short: as §2
[31] = test system: Candida dubliniensis; test: Antifungal activity against Candida dubliniensis IK after 24 hrs by CLSI M27-A test; in short: as §3
[32] = test system: Candida albicans; test: Antifungal activity against Candida albicans NR3 after 24 hrs by CLSI M27-A test; in short: as §4
[33] = test system: Candida dubliniensis; test: Antifungal activity against Candida dubliniensis SCS17154969-1 after 24 hrs by CLSI M27-A test; in short: as §3
[34] = test system: Candida dubliniensis; test: Antifungal activity against Candida dubliniensis SCSBB417709 after 24 hrs by CLSI M27-A test; in short: as §3
[35] = test system: Candida dubliniensis; test: Antifungal activity against Candida dubliniensis 90/033 after 24 hrs by CLSI M27-A test; in short: as §4
[36] = test system: Candida dubliniensis; test: Antifungal activity against Candida dubliniensis SCS59662 after 24 hrs by EUCAST test; in short: as §2

How did the MIC50 [1] turn out when `CCCCCOc1ccc(-c2cc(-c3ccc(C(=O)N[C@H]4C[C@@H](O)[C@@H](O)NC(=O)[C@@H]5[C@@H](O)[C@@H](C)CN5C(=O)[C@H]([C@H](O)CC(N)=O)NC(=O)[C@H]([C@H](O)[C@@H](O)c5ccc(O)c(OS(=O)(=O)O)c5)NC(=O)[C@@H]5C[C@@H](O)CN5C(=O)[C@H]([C@@H](C)O)NC4=O)cc3)no2)cc1` [MICAFUNGIN] (X1-[Orn(4R-OH,5R-OH)]T[Hyp][hTyr(3S-OH,4S-OH,3'-OSO3H)][Gln(3R-OH)][Pro(3S-OH,4S-Me)]; lactam 1-C) was run?
The MIC50 was no more than 0.032 µg/mL.

What about the MIC50 [2] of the same molecule?
Its MIC50 is 0.13 µg/mL (≈ 0.102 µM).

And the MIC50 [3]?
Its MIC50 is 0.063 µg/mL (≈ 0.0496 µM).

And the MIC50 [4]?
The MIC50 was no more than 0.032 µg/mL.

And the MIC50 [5]?
The MIC50 was no more than 0.032 µg/mL.

What about the MIC50 [6] of the same molecule?
The MIC50 was 1 µg/mL (≈ 0.787 µM).

What about the MIC50 [7] of the same molecule?
The MIC50 was no more than 0.032 µg/mL.

And the MIC50 [8]?
The MIC50 was 0.063 µg/mL (≈ 0.0496 µM).

What about the MIC50 [9] of the same molecule?
Its MIC50 is no more than 0.032 µg/mL.

And the MIC50 [10]?
Its MIC50 is 0.063 µg/mL (≈ 0.0496 µM).

What about the MIC50 [11] of the same molecule?
Its MIC50 is no more than 0.032 µg/mL.

And the MIC50 [12]?
The MIC50 was 0.063 µg/mL (≈ 0.0496 µM).

And the MIC50 [13]?
Its MIC50 is 0.25 µg/mL (≈ 0.197 µM).

What about the MIC50 [14] of the same molecule?
Its MIC50 is no more than 0.032 µg/mL.

What about the MIC50 [15] of the same molecule?
The MIC50 was 0.25 µg/mL (≈ 0.197 µM).

What about the MIC50 [16] of the same molecule?
Its MIC50 is 0.5 µg/mL (≈ 0.394 µM).

And the MIC50 [17]?
The MIC50 was 1 µg/mL (≈ 0.787 µM).

What about the MIC50 [18] of the same molecule?
The MIC50 was no more than 0.032 µg/mL.

And the MIC50 [19]?
Its MIC50 is 1 µg/mL (≈ 0.787 µM).

And the MIC50 [20]?
Its MIC50 is no more than 0.032 µg/mL.

What about the MIC50 [21] of the same molecule?
Its MIC50 is no more than 0.032 µg/mL.

And the MIC50 [22]?
Its MIC50 is 0.25 µg/mL (≈ 0.197 µM).

What about the MIC50 [23] of the same molecule?
Its MIC50 is no more than 0.032 µg/mL.

What about the MIC50 [24] of the same molecule?
The MIC50 was 2 µg/mL (≈ 1.57 µM).

What about the MIC50 [25] of the same molecule?
The MIC50 was no more than 0.032 µg/mL.

What about the MIC50 [26] of the same molecule?
The MIC50 was no more than 0.032 µg/mL.

And the MIC50 [27]?
The MIC50 was 0.5 µg/mL (≈ 0.394 µM).

What about the MIC50 [28] of the same molecule?
The MIC50 was no more than 0.032 µg/mL.

And the MIC50 [29]?
The MIC50 was no more than 0.032 µg/mL.

What about the MIC50 [30] of the same molecule?
Its MIC50 is no more than 0.032 µg/mL.

What about the MIC50 [31] of the same molecule?
Its MIC50 is no more than 0.032 µg/mL.

And the MIC50 [32]?
The MIC50 was 1 µg/mL (≈ 0.787 µM).

What about the MIC50 [33] of the same molecule?
Its MIC50 is no more than 0.032 µg/mL.

What about the MIC50 [34] of the same molecule?
Its MIC50 is no more than 0.032 µg/mL.

What about the MIC50 [35] of the same molecule?
The MIC50 was no more than 0.032 µg/mL.

And the MIC50 [36]?
Its MIC50 is no more than 0.032 µg/mL.
